From ChEMBL document CHEMBL3751694, “1-Piperazinylphthalazines as potential VEGFR-2 inhibitors and anticancer agents: Synthesis and in vitro biological evaluation” (Eur J Med Chem, 2016) come the findings set out here.

One experiment has as its system CCRF-CEM. Put plainly: Growth inhibition of human CCRF-CEM cells at 10 uM after 48 hrs by SRB method. In kind it is functional. The settings on record: read-out: GI. In outline: (§1)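 NCI 56-line primary screen at a single 10^-5 M concentration. Cells grown in RPMI 1640 with 5% FBS and 2 mM L-glutamine, plated at 5000–40,000 cells/well, then preincubated for 24 h. Exposure was 48 h at 37 °C and 5% CO2. Adherent cells were fixed with cold TCA at 10% final, suspension cells at 16%. Staining used 0.4% SRB, read at 515 nm. Results are % growth inhibition relative to control.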
On the technique in general: Sulforhodamine B stains cellular protein and so reports cell mass.
Consider `O=C(CN1CCN(c2nnc(-c3ccccc3)c3ccccc23)CC1)Nc1nccs1`, for which the inhibition of growth at 10 µM was 30%.
Same read-out and setting: the value for `COc1ccc(-c2csc(NC(=O)CN3CCN(c4nnc(-c5ccccc5)c5ccccc45)CC3)n2)cc1` was 34%.

Tested on in another experiment: not listed separately
The experiment can be described thus: Growth inhibition of human […] cells at 10 uM after 48 hrs by SRB method. The experiment is classed as functional. The settings on record: read-out: GI. The method in brief:
as §1
In the case of `O=C(CN1CCN(c2nnc(-c3ccccc3)c3ccccc23)CC1)Nc1nccs1`, the inhibition of growth at 10 µM is 51%.
For `COc1ccc(-c2csc(NC(=O)CN3CCN(c4nnc(-c5ccccc5)c5ccccc45)CC3)n2)cc1`, the inhibition of growth at 10 µM is 50%.

Tested on in another experiment: not listed separately
The experiment can be described thus: Growth inhibition of human PC3 cells at 10 uM after 48 hrs by SRB method. The experiment is classed as functional. The conditions noted are these: PC-3, 48 h, read-out: GI. In outline:
as §1
In the case of `O=C(CN1CCN(c2nnc(-c3ccccc3)c3ccccc23)CC1)Nc1nccs1`, the inhibition of growth at 10 µM stood at 38%.
On to `COc1ccc(-c2csc(NC(=O)CN3CCN(c4nnc(-c5ccccc5)c5ccccc45)CC3)n2)cc1`, for which the inhibition of growth at 10 µM was determined as 47%.

Another experiment concerns A549. The experiment can be described thus: Growth inhibition of human A549 cells at 10 uM after 48 hrs by SRB method. In kind it is functional. The settings on record: A549, 48 h, read-out: GI. In outline: as §1
`COc1ccc(-c2csc(NC(=O)CN3CCN(c4nnc(-c5ccccc5)c5ccccc45)CC3)n2)cc1`: the inhibition of growth at 10 µM was 34%.

Tested on in a further experiment: not listed separately
Put plainly: Growth inhibition of human UO31 cells at 10 uM after 48 hrs by SRB method. The experiment is classed as functional. The settings on record: UO-31, 48 h, read-out: GI. In outline: (§2)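 NCI 56-line screen, single-dose primary assay at 10^-5 M. Cells grown in RPMI 1640 with 5% FBS and 2 mM L-glutamine, plated at 5000–40,000 cells/well and held 24 h at 37 °C, 5% CO2 before drug addition. Compound was given from DMSO stock, exposure 48 h, then TCA fixation and SRB staining with absorbance at 515 nm. % growth is taken relative to time-zero and untreated controls.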
In the case of `O=C(CN1CCN(c2nnc(-c3ccccc3)c3ccccc23)CC1)Nc1nccs1`, the inhibition of growth at 10 µM is 40%.
Take `COc1ccc(-c2csc(NC(=O)CN3CCN(c4nnc(-c5ccccc5)c5ccccc45)CC3)n2)cc1`: the inhibition of growth at 10 µM is 48%.

Tested on in another experiment: not listed separately
The experiment can be described thus: Growth inhibition of human UACC62 cells at 10 uM after 48 hrs by SRB method. The conditions noted are these: UACC-62, 48 h, read-out: GI. In kind it is functional. The method in brief:
as §2
In the case of `O=C(CN1CCN(c2nnc(-c3ccccc3)c3ccccc23)CC1)Nc1nccs1`, the inhibition of growth at 10 µM came out at 37%.

The subject of the next experiment is NCI/ADR-RES. The experiment can be described thus: Growth inhibition of human NCI/ADR-RES cells at 10 uM after 48 hrs by SRB method. The experiment is classed as functional. The settings on record: read-out: GI. In outline:
as §1
As for `O=C(CN1CCN(c2nnc(-c3ccccc3)c3ccccc23)CC1)Nc1nccs1`, the inhibition of growth at 10 µM turned out to be 32%.

Another experiment has as its system MDA-MB-468. The experiment can be described thus: Growth inhibition of human MDA-MB-468 cells at 10 uM after 48 hrs by SRB method. In kind it is functional. The settings on record: MDA-MB-468, 48 h, read-out: GI. The method in brief:
as §1
Turning to `O=C(CN1CCN(c2nnc(-c3ccccc3)c3ccccc23)CC1)Nc1nccs1`, the inhibition of growth at 10 µM came to 59%.
The same measure, in the same setting: as for `COc1ccc(-c2csc(NC(=O)CN3CCN(c4nnc(-c5ccccc5)c5ccccc45)CC3)n2)cc1`, the figure is 58%.

For another experiment, the system named is K562. The experiment can be described thus: Growth inhibition of human K562 cells at 10 uM after 48 hrs by SRB method. In kind it is functional. The conditions noted are these: K562, 48 h, read-out: GI. The method in brief: as §1
As to `O=C(CN1CCN(c2nnc(-c3ccccc3)c3ccccc23)CC1)Nc1nccs1`, the inhibition of growth at 10 µM came to 36%.
Same read-out and setting: the value for `COc1ccc(-c2csc(NC(=O)CN3CCN(c4nnc(-c5ccccc5)c5ccccc45)CC3)n2)cc1` was 48%.

Tested on in another experiment: not listed separately
The experiment can be described thus: Growth inhibition of human HL-60(TB) cells at 10 uM after 48 hrs by SRB method. In kind it is functional. The settings on record: HL-60, 48 h, read-out: GI. In outline:
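NCI single-dose primary screen at 10^-5 M, 48 h exposure. Cells grown in RPMI 1640 with 5% FBS and 2 mM L-glutamine. Suspension cells fixed in situ with TCA (final 16%), stained with SRB, absorbance read at 515 nm. Percent growth inhibition calculated against time-zero and untreated control plates.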
In the case of `O=C(CN1CCN(c2nnc(-c3ccccc3)c3ccccc23)CC1)Nc1nccs1`, the inhibition of growth at 10 µM was determined as 38%.
`COc1ccc(-c2csc(NC(=O)CN3CCN(c4nnc(-c5ccccc5)c5ccccc45)CC3)n2)cc1`: the inhibition of growth at 10 µM was found to be 40%.

Tested on in another experiment: not listed separately
Put plainly: Growth inhibition of human COLO205 cells at 10 uM after 48 hrs by SRB method. The experiment is classed as functional. The conditions noted are these: COLO 205, 48 h, read-out: GI. The method in brief:
as §1
Take `COc1ccc(-c2csc(NC(=O)CN3CCN(c4nnc(-c5ccccc5)c5ccccc45)CC3)n2)cc1`: the inhibition of growth at 10 µM is 40%.

Tested on in the next experiment: not listed separately
The experiment can be described thus: Growth inhibition of human Caki1 cells at 10 uM after 48 hrs by SRB method. The experiment is classed as functional. The conditions noted are these: CAKI-1, 48 h, read-out: GI. The method in brief: as §1
As to `COc1ccc(-c2csc(NC(=O)CN3CCN(c4nnc(-c5ccccc5)c5ccccc45)CC3)n2)cc1`, the inhibition of growth at 10 µM is 33%.

Tested on in a further experiment: not listed separately
Put plainly: Growth inhibition of human HOP92 cells at 10 uM after 48 hrs by SRB method. The experiment is classed as functional. The conditions noted are these: HOP-92, 48 h, read-out: GI. In outline:
as §1
`O=C(CN1CCN(c2nnc(-c3ccccc3)c3ccccc23)CC1)Nc1nccs1`: the inhibition of growth at 10 µM was 35%.

The next experiment concerns SR. Put plainly: Growth inhibition of human SR cells at 10 uM after 48 hrs by SRB method. The experiment is classed as functional. The settings on record: read-out: GI. In outline: as §1
For the molecule `O=C(CN1CCN(c2nnc(-c3ccccc3)c3ccccc23)CC1)Nc1nccs1`, the inhibition of growth at 10 µM amounted to 31%.
With `COc1ccc(-c2csc(NC(=O)CN3CCN(c4nnc(-c5ccccc5)c5ccccc45)CC3)n2)cc1`, the inhibition of growth at 10 µM was determined as 44%.

Tested on in another experiment: not listed separately
Put plainly: Growth inhibition of human MOLT4 cells at 10 uM after 48 hrs by SRB method. The settings on record: MOLT-4, 48 h, read-out: GI. In kind it is functional. The method in brief: as §1
As for `O=C(CN1CCN(c2nnc(-c3ccccc3)c3ccccc23)CC1)Nc1nccs1`, the inhibition of growth at 10 µM was 39%.
As to `COc1ccc(-c2csc(NC(=O)CN3CCN(c4nnc(-c5ccccc5)c5ccccc45)CC3)n2)cc1`, the inhibition of growth at 10 µM is 62%.

The test system of a further experiment is NCI-H226. Put plainly: Growth inhibition of human NCI-H226 cells at 10 uM after 48 hrs by SRB method. In kind it is functional. The conditions noted are these: NCI-H226, 48 h, read-out: GI. In outline: as §1
As for `COc1ccc(-c2csc(NC(=O)CN3CCN(c4nnc(-c5ccccc5)c5ccccc45)CC3)n2)cc1`, the inhibition of growth at 10 µM stood at 36%.

In the next experiment the test system is NCI-H522. The experiment can be described thus: Growth inhibition of human NCI-H522 cells at 10 uM after 48 hrs by SRB method. The experiment is classed as functional. The settings on record: NCI-H522, 48 h, read-out: GI. In outline:
as §1
On to `O=C(CN1CCN(c2nnc(-c3ccccc3)c3ccccc23)CC1)Nc1nccs1`, for which the inhibition of growth at 10 µM is 41%.
On to `COc1ccc(-c2csc(NC(=O)CN3CCN(c4nnc(-c5ccccc5)c5ccccc45)CC3)n2)cc1`, for which the inhibition of growth at 10 µM was 34%.

In a further experiment the test system is T47D. The experiment can be described thus: Growth inhibition of human T47D cells at 10 uM after 48 hrs by SRB method. The experiment is classed as functional. The settings on record: read-out: GI. In outline:
as §2
As to `O=C(CN1CCN(c2nnc(-c3ccccc3)c3ccccc23)CC1)Nc1nccs1`, the inhibition of growth at 10 µM turned out to be 64%.
For the molecule `COc1ccc(-c2csc(NC(=O)CN3CCN(c4nnc(-c5ccccc5)c5ccccc45)CC3)n2)cc1`, the inhibition of growth at 10 µM was determined as 82%.

Tested on in a further experiment: not listed separately
The experiment can be described thus: Growth inhibition of human TK10 cells at 10 uM after 48 hrs by SRB method. The experiment is classed as functional. The conditions noted are these: TK-10, 48 h, read-out: GI. In outline:
as §2
For the molecule `COc1ccc(-c2csc(NC(=O)CN3CCN(c4nnc(-c5ccccc5)c5ccccc45)CC3)n2)cc1`, the inhibition of growth at 10 µM is 32%.

For another experiment, the system named is SK-MEL-5. Put plainly: Growth inhibition of human SK-MEL-5 cells at 10 uM after 48 hrs by SRB method. In kind it is functional. The settings on record: SK-MEL-5, 48 h, read-out: GI. The method in brief: as §1
Take `O=C(CN1CCN(c2nnc(-c3ccccc3)c3ccccc23)CC1)Nc1nccs1`: the inhibition of growth at 10 µM amounted to 36%.
Consider `COc1ccc(-c2csc(NC(=O)CN3CCN(c4nnc(-c5ccccc5)c5ccccc45)CC3)n2)cc1`, for which the inhibition of growth at 10 µM worked out at 46%.

The test system of the next experiment is MDA-MB-231. The experiment can be described thus: Growth inhibition of human MDA-MB-231 cells at 10 uM after 48 hrs by SRB method. The conditions noted are these: MDA-MB-231, 48 h, read-out: GI. The experiment is classed as functional. In outline: as §1
With `COc1ccc(-c2csc(NC(=O)CN3CCN(c4nnc(-c5ccccc5)c5ccccc45)CC3)n2)cc1`, the inhibition of growth at 10 µM was found to be 42%.

Tested on in the next experiment: not listed separately
Put plainly: Growth inhibition of human OVCAR3 cells at 10 uM after 48 hrs by SRB method. The experiment is classed as functional. The conditions noted are these: OVCAR-3, 48 h, read-out: GI. The method in brief: as §1
For `O=C(CN1CCN(c2nnc(-c3ccccc3)c3ccccc23)CC1)Nc1nccs1`, the inhibition of growth at 10 µM amounted to 38%.

A further experiment has as its system A498. The experiment can be described thus: Growth inhibition of human A498 cells at 10 uM after 48 hrs by SRB method. In kind it is functional. The settings on record: A498, 48 h, read-out: GI. The method in brief: as §1
Consider `COc1ccc(-c2csc(NC(=O)CN3CCN(c4nnc(-c5ccccc5)c5ccccc45)CC3)n2)cc1`, for which the inhibition of growth at 10 µM turned out to be 43%.

Tested on in the next experiment: not listed separately
Put plainly: Growth inhibition of human HCT116 cells at 10 uM after 48 hrs by SRB method. In kind it is functional. The conditions noted are these: HCT-116, 48 h, read-out: GI. In outline: as §1
In the case of `COc1ccc(-c2csc(NC(=O)CN3CCN(c4nnc(-c5ccccc5)c5ccccc45)CC3)n2)cc1`, the inhibition of growth at 10 µM is 32%.
